Laboratory results: ChEMBL document CHEMBL1128676, “Phosphonates and phosphinates: novel leaving groups for benzisothiazolone inhibitors of human leukocyte elastase” (J Med Chem, 1995)

Legend:
[1] = biological target: T1, Neutrophil elastase (Homo sapiens) (UniProt P08246); assay: Inhibitory activity against Human leukocyte elastase as kinetic constant for inhibition (inactivation)
T1 sequence (whole entry): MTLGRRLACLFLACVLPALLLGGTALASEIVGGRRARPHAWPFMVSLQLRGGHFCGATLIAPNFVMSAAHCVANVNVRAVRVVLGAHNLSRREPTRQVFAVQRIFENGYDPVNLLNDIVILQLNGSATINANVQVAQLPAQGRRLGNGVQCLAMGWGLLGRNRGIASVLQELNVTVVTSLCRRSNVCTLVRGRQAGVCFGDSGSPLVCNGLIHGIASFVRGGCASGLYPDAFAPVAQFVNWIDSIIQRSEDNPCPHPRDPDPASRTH
Outline: (§1)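 Human leukocyte elastase inhibition measured in vitro at pH 7.8. Kinetic constants reported as k_inact (M⁻¹ s⁻¹), k_react (s⁻¹) and K_i* (nM).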

Cricetinae gen. sp. [2] = assay: In vivo inhibitory activity of 10 mg/kg compound administered intravenously against Human leukocyte elastase induced hemorrhage in hamster; type: functional, Cricetulus griseus; conditions: route intravenous
Outline: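 Hamster elastase-induced pulmonary hemorrhage model: 10 mg/kg given intravenously 1 min before intratracheal human leukocyte elastase (25 μg). Result expressed as % inhibition of HLE activity, mean ± error.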

[3] = biological target: T1, Neutrophil elastase (Homo sapiens); assay: Inhibitory activity against Human leukocyte elastase was determined in vitro and expressed as kinetic constant for inhibition (reactivity); outline: as §1
Neutrophil elastase [4] = biological target: T2, Neutrophil elastase (Homo sapiens, UniProt P08246); assay: Inhibitory activity against Human leukocyte elastase was determined; outline: as §1
T2 sequence (P08246 whole entry): T1 sequence (whole entry)

Neutrophil elastase [5] = biological target: T2, Neutrophil elastase; assay: In vitro inhibitory activity against Human leukocyte elastase; outline: as §1
Cricetinae gen. sp. [6] = assay: In vivo inhibitory activity of 10 mg/kg compound administered subcutaneously against Human leukocyte elastase induced hemorrhage in hamster; type: functional, Cricetulus griseus; conditions: sc, route subcutaneous
Outline: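 Hamsters dosed subcutaneously at 10 mg/kg, 1 min before intratracheal instillation of human leukocyte elastase (25 μg), to induce pulmonary hemorrhage. Readout is % inhibition of in vivo HLE activity, mean ± error.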

[7] = Acid dissociation constant was determined; type: ADME
[8] = biological target: T1, Neutrophil elastase (Homo sapiens)

SMILES	K inact [1] [M⁻¹ s⁻¹]	inhibition in vivo at 10 mg/kg (Cricetinae gen. sp. [2]) [%]	Kreact [3] [s⁻¹]	Ki (Neutrophil elastase [4]) [nM]	Ki (Neutrophil elastase [5]) [nM]	inhibition in vivo at 10 mg/kg (Cricetinae gen. sp. [6]) [%]	pKa [7]	K inact [8] [M⁻¹ s⁻¹]
CCOP(=O)(OCC)OCN1C(=O)c2c(C(C)C)cc(OC)cc2S1(=O)=O	343000	92	1.2e-05					
CCCCP(=O)(CCCC)OCN1C(=O)c2ccccc2S1(=O)=O	2300			24				
CCOP(=O)(OCC)OCN1C(=O)c2c(C(C)C)cc(O)cc2S1(=O)=O	3300		1.4e-05		4.5			
CCOP(=O)(OCC)OCN1C(=O)c2c(C(C)CC)cccc2S1(=O)=O (stereo not drawn)	800000		5.6e-05		0.07	83		
CCCCOP(=O)(OCCCC)OCN1C(=O)c2ccccc2S1(=O)=O	4800			17			2.59	
CCOP(=O)(OCC)OCN1C(=O)c2c(C(C)C)cccc2S1(=O)=O	530000	84	5.3e-05		0.1			
O=C1c2ccccc2S(=O)(=O)N1COP(=O)(c1ccccc1)c1ccccc1	1900			30			3.34	
COP(=O)(OC)OCN1C(=O)c2ccccc2S1(=O)=O	800			100			2.56	
CCOP(=O)(OCC)OCN1C(=O)c2ccccc2S1(=O)=O	1100		6.6e-05	60	60	56	2.5	1100
O=C1c2ccccc2S(=O)(=O)N1COP(=O)(Oc1ccccc1)Oc1ccccc1	11000			6.5			1.91	
O=C1c2ccccc2S(=O)(=O)N1COP(=O)(OCc1ccccc1)OCc1ccccc1	4100			20.5			2.26	
